Values after ≈ are worked out from the molar mass of the structure shown.
Legend:
[1] = tested on: Mycobacterium tuberculosis; assay: Antimycobacterial activity against Mycobacterium tuberculosis H37Rv assessed as growth inhibition at 6.25 ug/ml by BACTEC 460 radiometric assay relative to control; type: functional; settings: read-out: GI
[2] = tested on: Mycobacterium avium; assay: Antimycobacterial activity against Mycobacterium avium subsp. avium Chester ATCC 15769 incubated in dark for 5 days by Alamar Blue assay; type: functional; settings: Chester ATCC 15769, 120 h
Procedure, shortened: (§1)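 Middlebrook 7H9 broth with 0.4% glycerol and 10% OADC, pH 6.6. Compounds in DMSO, final 100–1.56 µg/mL by twofold steps. Inoculum 0.5–1.0 McFarland in saline, diluted 10⁻¹. Static incubation at 37 °C, dark, humid, 5 days. Alamar Blue (resazurin/Tween 80) added, read after 24 h. MIC = lowest concentration preventing the blue-to-pink change by eye; turbidity also inspected. Isoniazid control.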

[3] = tested on: Mycobacterium tuberculosis; assay: Antimycobacterial activity against Mycobacterium tuberculosis H37Rv ATCC 27294 incubated in dark for 5 days by Alamar Blue assay; type: functional; settings: H37Rv ATCC 27294, 120 h; procedure, shortened: as §1
[4] = tested on: Mycolicibacterium smegmatis; assay: Antimycobacterial activity against Mycobacterium smegmatis ATCC 607 incubated in dark for 48 hrs by resazurin assay; type: functional; settings: ATCC 607, 48 h
Procedure, shortened: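 Broth microdilution in Middlebrook 7H9 with glycerol and OADC, pH 6.6. Inoculum 0.5–1.0 McFarland, diluted 1:20 in broth. Compounds in DMSO by binary dilution, final 3.91–500 µg/mL; DMSO ≤2.5% v/v. Sealed plates kept dark, 37 °C, no agitation. After 48 h, 0.01% resazurin added; read after a further 2.5 h. Run in duplicate.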

[5] = Solubility of compound in DMSO at 15 mg at room temperature; type: physicochemical
[6] = tested on: Mycobacterium kansasii; assay: Antimycobacterial activity against Mycobacterium kansasii Hauduroy ATCC 12478 incubated in dark for 5 days by Alamar Blue assay; type: functional, Mycobacterium kansasii ATCC 12478; settings: 120 h
[7] = Selectivity index, ratio of IC50 for human HepG2 cells to MIC for Mycobacterium tuberculosis H37Rv ATCC 27294; type: toxicity; settings: read-out: Selectivity Index
Procedure, shortened: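 SI = HepG2 IC50 / Mtb H37Rv MIC, with MIC converted to µM (µg/mL ÷ MW). HepG2 cells (passage 32–34) seeded at 1×10^4 per well. Treated after 24 h with 0.1–1000 µM depending on solubility, DMSO ≤1%, triplicates, 37 °C, 5% CO2, 24 h. Viability read by MTS-type reagent at 490 nm after 2 h. IC50 from nonlinear regression.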

[8] = tested on: HepG2; assay: Cytotoxicity against human HepG2 cells assessed as decrease in cell viability after 24 hrs by MTS assay; type: cell-based; settings: HepG2, 24 h
Procedure, shortened: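 HepG2 (passage 32–34) seeded at 1×10^4 cells/well and treated 24 h later. Compounds in DMSO, 0.1–1000 µM depending on solubility; DMSO ≤1%. Triplicates at 37 °C, 5% CO2 for 24 h. MTS reagent (CellTiter 96 AQueous One) for 2 h, absorbance at 490 nm. IC50 by nonlinear regression of absorbance relative to untreated cells.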

[9] = Solubility of compound in DMSO at 15 mg at 55 to 80 degC; type: physicochemical
[10] = tested on: HepG2; assay: Cytotoxicity against human HepG2 cells assessed as decrease in cell viability after 48 hrs by CellTox green assay; type: cell-based; settings: HepG2, 48 h
Procedure, shortened: (§2)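 HepG2 seeded at 1×10^4 cells/well, dosed the next day with compounds in DMSO at 0.1–500 µM; DMSO ≤1%. Triplicates at 37 °C, 5% CO2. CellTox Green reagent added after 24 h exposure, 15 min at room temperature, fluorescence Ex 485/Em 520 nm. Reading repeated 24 h later for the 48 h value. IC50 by nonlinear regression against untreated control.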

[11] = tested on: HepG2; assay: Cytotoxicity against human HepG2 cells assessed as decrease in cell viability after 24 hrs by CellTox green assay; type: cell-based; settings: HepG2, 24 h; procedure, shortened: as §2

## Cc1csc(NC(=O)c2cnc(C(C)(C)C)c(Cl)n2)n1
[1]
  inhibition of growth at 6.25 µg/mL: 15 to 65%

## O=C(Nc1nc(-c2ccc(Cl)cc2)cs1)c1cnccn1
[2]
  MIC: > 12.5 µg/mL
[3]
  MIC: > 12.5 µg/mL
[4]
  MIC: 62.5 µg/mL (≈ 197 µM)
[5]
  solubility: Insoluble
[6]
  MIC: > 12.5 µg/mL

## NNC(=O)c1ccncc1 [ISONIAZID]
[2]
  MIC: 6.25 to 12.5 µg/mL (≈ 45.6 to 91.1 µM)
[3]
  MIC: 0.1 to 0.2 µg/mL
[4]
  MIC: 7.8 to 15.6 µg/mL (≈ 56.9 to 114 µM)
[5]
  solubility: Soluble
[6]
  MIC: 12.5 to 25 µg/mL (≈ 91.1 to 182 µM)

## COc1ccc(-c2csc(NC(=O)c3cnc(Cl)cn3)n2)cc1
[2]
  MIC: > 50 µg/mL
[3]
  MIC: 4.5 µM
[4]
  MIC: > 500 µg/mL
[7]
  selectivity ratio: > 16.7
[8]
  IC50: > 75 µM
[9]
  solubility: Soluble
[6]
  MIC: > 50 µg/mL

## O=C(Nc1nc(-c2ccc(Cl)cc2)cs1)c1cnc(Cl)cn1
[2]
  MIC: > 50 µg/mL
[3]
  MIC: > 50 µg/mL
[4]
  MIC: > 500 µg/mL
[5]
  solubility: Soluble
[6]
  MIC: > 50 µg/mL

## O=C(Nc1nc(-c2ccccn2)cs1)c1cnc(Cl)cn1
[2]
  MIC: > 50 µg/mL
[3]
  MIC: > 50 µg/mL
[4]
  MIC: > 125 µg/mL
[9]
  solubility: Soluble
[6]
  MIC: > 50 µg/mL

## COc1ccc(-c2csc(NC(=O)c3cnccn3)n2)cc1OC
[2]
  MIC: > 50 µg/mL
[3]
  MIC: > 50 µg/mL
[4]
  MIC: > 125 µg/mL
[5]
  solubility: Soluble
[6]
  MIC: > 50 µg/mL

## O=C(Nc1nc(-c2ccccc2)cs1)c1cncc(Cl)n1
[3]
  MIC: > 50 µg/mL
[4]
  MIC: > 500 µg/mL
[9]
  solubility: Soluble
[6]
  MIC: > 50 µg/mL

## O=C(Nc1nc(-c2ccccc2)cs1)c1cnc(Cl)cn1
[2]
  MIC: > 100 µg/mL
[3]
  MIC: > 100 µg/mL
[4]
  MIC: > 500 µg/mL
[9]
  solubility: Soluble
[6]
  MIC: > 100 µg/mL

## Cc1cnc(NC(=O)c2cncc(Cl)n2)s1
[1]
  inhibition of growth at 6.25 µg/mL: 15 to 65%

## CO[C@H]1/C=C/O[C@@]2(C)Oc3c(C)c(O)c4c(O)c(c(/C=N/N5CCN(C)CC5)c(O)c4c3C2=O)NC(=O)/C(C)=C\C=C\[C@H](C)[C@H](O)[C@@H](C)[C@@H](O)[C@@H](C)[C@H](OC(C)=O)[C@@H]1C [RIFAMPIN]
[2]
  MIC: 0.78 to 1.56 µg/mL (≈ 0.948 to 1.9 µM)
[3]
  MIC: 0.78 to 1.56 µg/mL
[4]
  MIC: 0.78 to 1.56 µg/mL (≈ 0.948 to 1.9 µM)
[6]
  MIC: 0.78 to 1.56 µg/mL (≈ 0.948 to 1.9 µM)

## O=C(Nc1nccs1)c1cncc(Cl)n1
[1]
  inhibition of growth at 6.25 µg/mL: 15 to 65%

## COc1ccc(-c2csc(NC(=O)c3cnccn3)n2)cc1
[2]
  MIC: > 100 µg/mL
[3]
  MIC: > 100 µg/mL
[4]
  MIC: > 250 µg/mL
[5]
  solubility: Soluble
[6]
  MIC: > 100 µg/mL

## COc1ccc(-c2csc(NC(=O)c3cnc(Cl)cn3)n2)cc1OC
[2]
  MIC: > 12.5 µg/mL
[3]
  MIC: > 12.5 µg/mL
[4]
  MIC: > 250 µg/mL
[5]
  solubility: Insoluble
[6]
  MIC: > 12.5 µg/mL

## Cc1cnc(NC(=O)c2cnc(C(C)(C)C)c(Cl)n2)s1
[1]
  inhibition of growth at 6.25 µg/mL: 15 to 65%

## O=C(Nc1nc(-c2ccccn2)cs1)c1cnccn1
[2]
  MIC: > 50 µg/mL
[3]
  MIC: 22.1 µM
[4]
  MIC: > 125 µg/mL
[7]
  selectivity ratio: > 1.1
[8]
  IC50: > 25 µM
[9]
  solubility: Soluble
[6]
  MIC: > 50 µg/mL

## O=C(Nc1nc(-c2ccc(F)cc2)cs1)c1cnccn1
[2]
  MIC: > 12.5 µg/mL
[3]
  MIC: > 12.5 µg/mL
[4]
  MIC: > 250 µg/mL
[5]
  solubility: Insoluble
[6]
  MIC: > 12.5 µg/mL

## O=C(Nc1nc(-c2ccccc2)cs1)c1cnccn1
[3]
  MIC: > 50 µg/mL
[4]
  MIC: > 250 µg/mL
[5]
  solubility: Soluble
[6]
  MIC: > 50 µg/mL

## COc1ccc(-c2csc(NC(=O)c3cncc(Cl)n3)n2)cc1
[2]
  MIC: > 12.5 µg/mL
[3]
  MIC: 4.5 µM
[4]
  MIC: 62.5 µg/mL (≈ 180 µM)
[7]
  selectivity ratio: > 5.6
[8]
  IC50: > 25 µM
[5]
  solubility: Insoluble
[6]
  MIC: 12.5 µg/mL (≈ 36 µM)

## Cc1csc(NC(=O)c2cncc(Cl)n2)n1
[1]
  inhibition of growth at 6.25 µg/mL: 15 to 65%

## CC(C)(C)c1ncc(C(=O)Nc2nccs2)nc1Cl
[1]
  inhibition of growth at 6.25 µg/mL: 15 to 65%

## O=C(Nc1nc(-c2ccc(F)cc2)cs1)c1cncc(Cl)n1
[10]
  IC50: > 50 µM
[2]
  MIC: 0.78 µg/mL (≈ 2.33 µM)
[11]
  IC50: > 50 µM
[3]
  MIC: 2.3 µM
[4]
  MIC: > 250 µg/mL
[7]
  selectivity ratio: > 21.5
[8]
  IC50: > 50 µM
[5]
  solubility: Soluble
[6]
  MIC: 0.78 µg/mL (≈ 2.33 µM)

## O=C(Nc1nc(-c2ccccn2)cs1)c1cncc(Cl)n1
[2]
  MIC: > 50 µg/mL
[3]
  MIC: > 50 µg/mL
[4]
  MIC: > 125 µg/mL
[9]
  solubility: Soluble
[6]
  MIC: > 50 µg/mL

## COc1ccc(-c2csc(NC(=O)c3cncc(Cl)n3)n2)cc1OC
[2]
  MIC: > 12.5 µg/mL
[3]
  MIC: 4.1 µM
[4]
  MIC: > 125 µg/mL
[7]
  selectivity ratio: > 6
[8]
  IC50: > 25 µM
[5]
  solubility: Insoluble
[6]
  MIC: > 12.5 µg/mL

## O=C(Nc1nc(-c2ccc(F)cc2)cs1)c1cnc(Cl)cn1
[10]
  IC50: 18.1 µM
[2]
  MIC: > 50 µg/mL
[11]
  IC50: 22.4 µM
[3]
  MIC: 9.4 µM
[4]
  MIC: > 500 µg/mL
[7]
  selectivity ratio: 2.7
[8]
  IC50: 24.8 µM
[5]
  solubility: Soluble
[6]
  MIC: 12.5 µg/mL (≈ 37.3 µM)

## O=C(O)c1cn(C2CC2)c2cc(N3CCNCC3)c(F)cc2c1=O [CIPROFLOXACIN]
[2]
  MIC: 0.098 to 0.195 µg/mL (≈ 0.296 to 0.589 µM)
[3]
  MIC: 0.098 to 0.195 µg/mL
[4]
  MIC: 0.098 to 0.195 µg/mL (≈ 0.296 to 0.589 µM)
[6]
  MIC: 0.098 to 0.195 µg/mL (≈ 0.296 to 0.589 µM)

## O=C(Nc1nc(-c2ccc(Cl)cc2)cs1)c1cncc(Cl)n1
[2]
  MIC: > 12.5 µg/mL
[3]
  MIC: > 12.5 µg/mL
[4]
  MIC: 62.5 µg/mL (≈ 178 µM)
[5]
  solubility: Soluble
[6]
  MIC: > 12.5 µg/mL

Reference: ChEMBL document CHEMBL4257500, “Design, synthesis and antimycobacterial activity of hybrid molecules combining pyrazinamide with a 4-phenylthiazol-2-amine scaffold” (Medchemcomm, 2018)
